Activity calls are given as the source filed them. The rule behind the calls is not given here.
Key:
[1] = Ratio of compound Emax(50) to that of isoproterenol Emax(50) in guinea pig, isolated, spontaneously beating, right atrial preparation; Expressed as drug Emax(50)/Iso Emax(50) mean; type: functional, Cardiac atrium
Summary of the method: (§1)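 Right atria from guinea pigs (300–400 g, either sex) killed by cervical dislocation, in 10-mL Krebs–Henseleit baths under 0.02 N tension, spontaneously beating; rate read by tachograph. Two cumulative isoproterenol curves, then one test-compound curve, 30-min intervals, three washes after each. The second isoproterenol curve was the reference, with a desensitization correction (factor 1.2). Intrinsic activity relative to isoproterenol = 1. Ratio = molar EC50 of drug ÷ molar EC50 of isoproterenol, same experiment.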

Adrenergic receptor beta [2] = biological target: T1, Adrenergic receptor beta (Homo sapiens, UniProt P08588+P07550+P13945); assay: Beta adrenergic receptor agonist activity at compound concentration of 100 ug/mL in guinea pig, isolated, carbachol-contracted tracheal preparations; type: functional; details: Cavia porcellus; target entry is the homologue from another species
Adrenergic receptor beta [3] = biological target: T1, Adrenergic receptor beta; assay: Beta adrenergic receptor antagonistic activity in reserpine pre-treated guinea pig, isolated, spontaneously beating, right atrial preparation; type: functional, tissue-based, Cavia porcellus, Cardiac atrium; details: target entry is the homologue from another species
Adrenergic receptor beta [4] = biological target: T1, Adrenergic receptor beta; assay: Beta adrenergic receptor agonist activity in reserpine pre-treated guinea pig, isolated, spontaneously beating, right atrial preparation; type: functional, tissue-based; details: Cavia porcellus; Cardiac atrium; target entry is the homologue from another species
Summary of the method: (§2)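 Guinea pigs given reserpine 5 mg/kg i.p., atria removed 18–24 h later and tested with tyramine 17 µmol/L beforehand. Spontaneously beating right atria in Krebs–Henseleit under 0.02 N tension, rate recorded. Cumulative isoproterenol curves (second used, corrected) and one test curve at 30-min intervals. Ratio = molar concentration at 50% own maximum ÷ isoproterenol equivalent, same experiment.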

Felis catus [5] = assay: Activity ratio of molar concentration to molar concentration of isoproterenol in DBP in choralose anaesthetized cats; type: functional
Summary of the method: (§3)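 Chloralose (80 mg/kg) plus sodium phenobarbitone (6 mg/kg) i.p.-anesthetized, bilaterally vagotomized cats (2.3–3.6 kg, either sex), spontaneously breathing via tracheal cannula. Brachial vein injection in 0.9% NaCl. Carotid blood pressure and pulse-triggered heart rate recorded. Concurrent cumulative dose–response curves followed isoproterenol. Ratio = molar dose giving 50% of own maximum ÷ isoproterenol molar dose giving 50% of its maximum, same animal.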

Adrenergic receptor beta [6] = biological target: T1, Adrenergic receptor beta; assay: Beta adrenergic receptor agonist activity in guinea pig, isolated, spontaneously beating, right atrial preparation; type: functional, tissue-based; details: Cavia porcellus; Cardiac atrium; target entry is the homologue from another species; summary of the method: as §1
[7] = Ratio of compound Emax(50) to that of isoproterenol Emax(50) in reserpine-pretreated, guinea pig, isolated, spontaneously beating, right atrial preparation; Expressed as drug Emax(50)/Iso Emax(50) mean; type: functional, Cardiac atrium; summary of the method: as §2
Adrenergic receptor beta [8] = biological target: T1, Adrenergic receptor beta; assay: Beta adrenergic receptor antagonistic activity in guinea pig, isolated, carbachol-contracted tracheal preparations; type: functional, Cavia porcellus; details: target entry is the homologue from another species
Summary of the method: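 Guinea pig trachea contracted with carbachol 10 µmol/L, 0.02 N resting tension, Krebs–Henseleit bath. Isoproterenol relaxation curves before and 15 min after antagonist, repeated at higher concentrations after washing. pA2 and slope from Schild plot (Arunlakshana–Schild). Slope difference from 1.0 tested by Student's t test.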

Felis catus [9] = assay: Activity ratio of molar concentration to molar concentration of isoproterenol in HR in choralose anaesthetized cats; type: functional; summary of the method: as §3
Adrenergic receptor beta [10] = biological target: T1, Adrenergic receptor beta; assay: Beta adrenergic receptor antagonistic activity in guinea pig, isolated, carbachol-contracted tracheal preparations; NA = No antagonism of isoproterenol responses up to 2.2 x 10E-8 mol/L; type: functional; details: Cavia porcellus; target entry is the homologue from another species
Adrenergic receptor beta [11] = biological target: T1, Adrenergic receptor beta; assay: Beta adrenergic receptor agonist activity a in guinea pig, isolated, carbachol-contracted tracheal preparations; type: functional; details: Cavia porcellus; target entry is the homologue from another species
Summary of the method: (§4)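 Guinea pigs (300–400 g, either sex) killed by cervical dislocation. Trachea mounted in a 10-mL bath of Krebs–Henseleit under 0.02 N resting tension. Tone raised submaximally with carbachol 10 µmol/L, and relaxation recorded. Cumulative test-compound curves went up to 100 µg/mL, referenced to isoproterenol (=1). Where no maximum was reached, values reflect the 100 µg/mL response. Ratios were taken at 15% of isoproterenol maximum.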

Adrenergic receptor beta [12] = biological target: T1, Adrenergic receptor beta; assay: Beta adrenergic receptor antagonistic activity in reserpine pre-treated guinea pig, isolated, spontaneously beating, right atrial preparation; NA = No antagonism of isoproterenol responses up to 2.2 x 10E-8 mol/L; type: functional, tissue-based; details: Cavia porcellus; Cardiac atrium; target entry is the homologue from another species
Summary of the method: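 Guinea pigs given reserpine 5 mg/kg i.p. 18–24 h before tissue removal, then checked with tyramine 17 µmol/L. Spontaneously beating right atrium held in Krebs–Henseleit at 0.02 N tension, with rate read by tachograph. Isoproterenol cumulative curves were run before and 15 min after adding the test drug, then repeated after washing at higher drug concentration. pA2 was determined by the Arunlakshana–Schild method.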

Adrenergic receptor beta [13] = biological target: T1, Adrenergic receptor beta; assay: Beta adrenergic receptor agonist activity in guinea pig, isolated, carbachol-contracted tracheal preparations; type: functional; details: Cavia porcellus; target entry is the homologue from another species; summary of the method: as §4

Row | Intrinsic activity (Adrenergic receptor beta [2]) | pD2 (Adrenergic receptor beta [2]) | pA2 (Adrenergic receptor beta [3]) | Intrinsic activity (Adrenergic receptor beta [4]) | pD2 (Adrenergic receptor beta [4]) | Intrinsic activity (Adrenergic receptor beta [6]) | pD2 (Adrenergic receptor beta [6]) | pA2 (Adrenergic receptor beta [8]) | Compound | Ratio [1] | Activity ratio (Felis catus [5]) | Ratio [7] | Activity ratio (Felis catus [9]) | pA2 (Adrenergic receptor beta [10]) | Intrinsic activity (Adrenergic receptor beta [11]) | pA2 (Adrenergic receptor beta [12]) | pD2 (Adrenergic receptor beta [13])
1 | 0.06 | 3.49 | 4.84 | 0.59 | 5.18 | 0.42 | 5.05 | 5.05 | CC(C)NCC1NCCc2cc(O)c(O)cc21 (centres undefined) | 2700 | 2200 | 4400 | 1700 | – | – | – | –
2 | 0.2 | 3.44 | 4.63 | 0.53 | 4.22 | 0.7 | 4.49 | 4.66 | NCC1NCCc2cc(O)c(O)cc21 (centres undefined) | 8800 | – | 32600 | 12700 | – | – | – | –
3 | 0.18 | 3.51 | 4.68 | 0.29 | 5.23 | 0.14 | 5.1 | 5.76 | CC(C)(C)NCC1NCCc2cc(O)c(O)cc21 (centres undefined) | 2100 | – | 3600 | 900 | – | – | – | –

Row | Compound | Intrinsic activity (Adrenergic receptor beta [2]) | pD2 (Adrenergic receptor beta [2]) | pA2 (Adrenergic receptor beta [3]) | Intrinsic activity (Adrenergic receptor beta [4]) | pD2 (Adrenergic receptor beta [4]) | Intrinsic activity (Adrenergic receptor beta [6]) | pD2 (Adrenergic receptor beta [6]) | pA2 (Adrenergic receptor beta [8]) | Ratio [1] | Activity ratio (Felis catus [5]) | Ratio [7] | Activity ratio (Felis catus [9]) | pA2 (Adrenergic receptor beta [10]) | Intrinsic activity (Adrenergic receptor beta [11]) | pA2 (Adrenergic receptor beta [12]) | pD2 (Adrenergic receptor beta [13])
4 | Oc1ccc(CC2NCCc3cc(O)c(O)cc32)cc1O (centres undefined) | – | – | – | 0.95 | 7.05 | 0.94 | 6.96 | – | 26 | – | 38 | – | inactive | 0.62 | inactive | 6.45

Reference: ChEMBL document CHEMBL1122469, “Synthesis of 1-(aminomethyl)-1,2,3,4-tetrahydroisoquinolines and their actions at adrenoceptors in vivo and in vitro” (J Med Chem, 1983)
